# Columns and labels:
# Assay type in all cases: functional
# [1] = system: CCRF-CEM; assay: Cytotoxicity against human CCRF-CEM cells
# [2] = system: K562; assay: Cytotoxicity against human K562 cells
# Outline: (§1)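 Tested in a 60-cell-line human tumor panel screen; the read-out is growth inhibition, reported as GI50 for each cell line.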
# [3] = system: MOLT-4; assay: Cytotoxicity against human MOLT4 cells; outline: as §1
# [4] = system: A549; assay: Cytotoxicity against human A549 cells; outline: as §1
# [5] = Cytotoxicity against human EKVX cells; outline: as §1
# [6] = system: HOP-62; assay: Cytotoxicity against human HOP62 cells; outline: as §1
# [7] = system: NCI-H226; assay: Cytotoxicity against human NCI-H226 cells; outline: as §1
# [8] = system: NCI-H23; assay: Cytotoxicity against human NCI-H23 cells; outline: as §1
# [9] = system: COLO 205; assay: Cytotoxicity against human COLO205 cells; outline: as §1
# [10] = system: HCC 2998; assay: Cytotoxicity against human HCC2998 cells; outline: as §1
# [11] = Cytotoxicity against human HCT15 cells; outline: as §1
# [12] = system: HT-29; assay: Cytotoxicity against human HT-29 cells; outline: as §1
# [13] = system: KM12; assay: Cytotoxicity against human KM12 cells; outline: as §1
# [14] = system: SF-295; assay: Cytotoxicity against human SF295 cells; outline: as §1
# [15] = system: SF-539; assay: Cytotoxicity against human SF539 cells; outline: as §1
# [16] = system: SNB-19; assay: Cytotoxicity against human SNB19 cells; outline: as §1
# [17] = system: SNB-75; assay: Cytotoxicity against human SNB75 cells
# Outline: (§2)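 Cell line run as part of the 60-cell-line screening panel; growth inhibition was reported as a GI50 for each line.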
# [18] = system: U-251; assay: Cytotoxicity against human U251 cells; outline: as §2
# [19] = system: LOX IMVI; assay: Cytotoxicity against human LOXIMVI cells; outline: as §1
# [20] = system: M14; assay: Cytotoxicity against human M14 cells; outline: as §1
# [21] = system: NCI-H322M; assay: Cytotoxicity against human NCI-H322M cells; outline: as §1
# [22] = system: NCI-H460; assay: Cytotoxicity against human NCI-H460 cells; outline: as §1
# [23] = system: SK-MEL-2; assay: Cytotoxicity against human SK-MEL-2 cells; outline: as §1
# [24] = system: SK-MEL-5; assay: Cytotoxicity against human SK-MEL-5 cells; outline: as §1
# [25] = Cytotoxicity against human UACC257 cells; outline: as §2
# [26] = Cytotoxicity against human UACC62 cells; outline: as §2
# [27] = Cytotoxicity against human OVCAR3 cells; outline: as §1
# [28] = Cytotoxicity against human OVCAR4 cells; outline: as §1
# [29] = Cytotoxicity against human OVCAR5 cells; outline: as §1
# [30] = Cytotoxicity against human OVCAR8 cells; outline: as §1
# [31] = Cytotoxicity against human NCI-ADR-RES cells; outline: as §1
# [32] = system: SK-OV-3; assay: Cytotoxicity against human SKOV3 cells; outline: as §1
# [33] = system: A498; assay: Cytotoxicity against human A498 cells; outline: as §1
# [34] = system: ACHN; assay: Cytotoxicity against human ACHN cells; outline: as §1
# [35] = system: CAKI-1; assay: Cytotoxicity against human Caki1 cells; outline: as §1
# [36] = system: RXF 393; assay: Cytotoxicity against human RXF393 cells; outline: as §1
# [37] = system: TK-10; assay: Cytotoxicity against human TK10 cells; outline: as §2
# [38] = Cytotoxicity against human UO31 cells; outline: as §2
# [39] = system: DU-145; assay: Cytotoxicity against human DU145 cells; outline: as §1
# [40] = system: MCF7; assay: Cytotoxicity against human MCF7 cells; outline: as §1
# [41] = system: MDA-MB-231; assay: Cytotoxicity against human MDA-MB-231 cells; outline: as §1
# [42] = system: BT-549; assay: Cytotoxicity against human BT549 cells; outline: as §1
# [43] = system: T47D; assay: Cytotoxicity against human T47D cells; outline: as §2
# [44] = system: MDA-MB-468; assay: Cytotoxicity against human MDA-MB-468 cells; outline: as §1
# [45] = read-out: pLC50 (the source's name) (converted)
structure (smiles),measurement,setting,value
COc1cc(/C=C/c2cc(O)c3c(C/C=C(\C)CCC=C(C)C)c[nH]c3c2)cc2c1O[C@]1(C)CC[C@@H](O)C(C)(C)[C@H]1C2,GI50,[1],0.724 µM
same,CC50,[1]; [45],> 100 µM
same,TGI,[1]; read-out: pTGI (converted),> 100 µM
same,GI50,[2],0.417 µM
same,CC50,[2]; [45],> 100 µM
same,TGI,[2]; read-out: pTGI (converted),8.71 µM
same,GI50,[3],0.282 µM
same,CC50,[3]; [45],> 100 µM
same,TGI,[3]; read-out: pTGI (converted),2.51 µM
same,GI50,[4],2.57 µM
same,CC50,[4]; [45],> 100 µM
same,TGI,[4]; read-out: pTGI (converted),> 100 µM
same,GI50,[5],0.724 µM
same,CC50,[5]; [45],> 100 µM
same,TGI,[5]; read-out: pTGI (converted),4.47 µM
same,GI50,[6],0.794 µM
same,CC50,[6]; [45],8.71 µM
same,TGI,[6]; read-out: pTGI (converted),2.75 µM
same,GI50,[7],24 µM
same,CC50,[7]; [45],> 100 µM
same,TGI,[7]; read-out: pTGI (converted),> 100 µM
same,GI50,[8],2.45 µM
same,CC50,[8]; [45],> 100 µM
same,TGI,[8]; read-out: pTGI (converted),24.5 µM
same,GI50,[9],0.331 µM
same,CC50,[9]; [45],6.31 µM
same,TGI,[9]; read-out: pTGI (converted),1.02 µM
same,GI50,[10],4.9 µM
same,CC50,[10]; [45],> 100 µM
same,TGI,[10]; read-out: pTGI (converted),36.3 µM
same,GI50,[11]; HCT-15,0.741 µM
same,CC50,"[11]; HCT-15, read-out: pLC50 (the source's name) (converted)",53.7 µM
same,TGI,"[11]; HCT-15, read-out: pTGI (converted)",6.76 µM
same,GI50,[12],0.219 µM
same,CC50,[12]; [45],20.4 µM
same,TGI,[12]; read-out: pTGI (converted),1.66 µM
same,GI50,[13],0.525 µM
same,CC50,[13]; [45],5.37 µM
same,TGI,[13]; read-out: pTGI (converted),1.78 µM
same,GI50,[14]; read-out: GI50,0.11 µM
same,GI50,[14]; read-out: pGI50 (converted),0.112 µM
same,CC50,[14]; [45],2.88 µM
same,TGI,[14]; read-out: pTGI (converted),0.417 µM
same,GI50,[15],0.229 µM
same,CC50,[15]; [45],6.03 µM
same,TGI,[15]; read-out: pTGI (converted),1.45 µM
same,GI50,[16],2.45 µM
same,CC50,[16]; [45],> 100 µM
same,TGI,[16]; read-out: pTGI (converted),> 100 µM
same,GI50,[17],0.245 µM
same,CC50,[17]; [45],> 100 µM
same,TGI,[17]; read-out: pTGI (converted),3.63 µM
same,GI50,[18],0.603 µM
same,CC50,[18]; [45],> 100 µM
same,TGI,[18]; read-out: pTGI (converted),> 100 µM
same,GI50,[19],1.26 µM
same,CC50,[19]; [45],29.5 µM
same,TGI,[19]; read-out: pTGI (converted),4.79 µM
same,GI50,[20],2 µM
same,CC50,[20]; [45],> 100 µM
same,TGI,[20]; read-out: pTGI (converted),11.2 µM
same,GI50,[21],60.3 µM
same,CC50,[21]; [45],> 100 µM
same,TGI,[21]; read-out: pTGI (converted),> 100 µM
same,GI50,[22],1.2 µM
same,CC50,[22]; [45],57.5 µM
same,TGI,[22]; read-out: pTGI (converted),6.61 µM
same,GI50,[23],0.871 µM
same,CC50,[23]; [45],> 100 µM
same,TGI,[23]; read-out: pTGI (converted),18.2 µM
same,GI50,[24],1.07 µM
same,CC50,[24]; [45],5.37 µM
same,TGI,[24]; read-out: pTGI (converted),2.4 µM
same,GI50,[25]; UACC-257,9.12 µM
same,CC50,"[25]; UACC-257, read-out: pLC50 (the source's name) (converted)",> 100 µM
same,TGI,"[25]; UACC-257, read-out: pTGI (converted)",49 µM
same,GI50,[26]; UACC-62,1.26 µM
same,CC50,"[26]; UACC-62, read-out: pLC50 (the source's name) (converted)",> 100 µM
same,TGI,"[26]; UACC-62, read-out: pTGI (converted)",4.68 µM
same,GI50,[27]; OVCAR-3,33.9 µM
same,CC50,"[27]; OVCAR-3, read-out: pLC50 (the source's name) (converted)",> 100 µM
same,TGI,"[27]; OVCAR-3, read-out: pTGI (converted)",> 100 µM
same,GI50,[28]; OVCAR-4,6.46 µM
same,CC50,"[28]; OVCAR-4, read-out: pLC50 (the source's name) (converted)",> 100 µM
same,TGI,"[28]; OVCAR-4, read-out: pTGI (converted)",> 100 µM
same,GI50,[29]; OVCAR-5,15.1 µM
same,CC50,"[29]; OVCAR-5, read-out: pLC50 (the source's name) (converted)",> 100 µM
same,TGI,"[29]; OVCAR-5, read-out: pTGI (converted)",> 100 µM
same,GI50,[30]; OVCAR-8,72.4 µM
same,CC50,"[30]; OVCAR-8, read-out: pLC50 (the source's name) (converted)",> 100 µM
same,TGI,"[30]; OVCAR-8, read-out: pTGI (converted)",> 100 µM
same,GI50,[31],46.8 µM
same,CC50,[31]; [45],> 100 µM
same,TGI,[31]; read-out: pTGI (converted),> 100 µM
same,GI50,[32],5.13 µM
same,LC50,[32],> 100 µM
same,TGI,[32]; read-out: pTGI (converted),> 100 µM
same,GI50,[33],1.2 µM
same,CC50,[33]; [45],> 100 µM
same,TGI,[33]; read-out: pTGI (converted),9.77 µM
same,GI50,[34],7.24 µM
same,LC50 (concentration killing 50% of cells),[34],> 100 µM
same,TGI,[34]; read-out: pTGI (converted),> 100 µM
same,GI50,[35],0.447 µM
same,LC50,[35],7.76 µM
same,TGI,[35]; read-out: pTGI (converted),1.82 µM
same,GI50,[36],0.0661 µM
same,LC50,[36],3.63 µM
same,TGI,[36]; read-out: pTGI (converted),0.309 µM
same,GI50,[37],16.6 µM
same,LC50,[37],> 100 µM
same,TGI,[37]; read-out: pTGI (converted),> 100 µM
same,GI50,[38]; UO-31,0.933 µM
same,LC50,[38]; UO-31,8.91 µM
same,TGI,"[38]; UO-31, read-out: pTGI (converted)",2.95 µM
same,GI50,[39],5.37 µM
same,LC50 (50% lethal concentration),[39],> 100 µM
same,TGI,[39]; read-out: pTGI (converted),> 100 µM
same,GI50,[40],0.617 µM
same,LC50,[40],8.51 µM
same,TGI,[40]; read-out: pTGI (converted),2.45 µM
same,GI50,[41],1.1 µM
same,LC50,[41],85.1 µM
same,TGI,[41]; read-out: pTGI (converted),6.31 µM
same,GI50,[42],0.525 µM
same,CC50,[42]; [45],> 100 µM
same,TGI,[42]; read-out: pTGI (converted),> 100 µM
same,GI50,[43],6.92 µM
same,CC50,[43]; [45],> 100 µM
same,TGI,[43]; read-out: pTGI (converted),> 100 µM
same,GI50,[44],2 µM
same,LC50,[44],> 100 µM
same,TGI,[44]; read-out: pTGI (converted),44.7 µM

# — ChEMBL document CHEMBL3232844, “Synthesis and structure activity relationships of schweinfurthin indoles” (2014)
